Values joined by “and” are separate entries in the source; they are usually repeats but may differ in a detail not shown here. Identical values can stand only once. “Also recorded” adds a separate entry of the source.
Experiments:
[1] = test system: NCI/ADR-RES drug-resistant xenograft; assay type: in vivo; settings: for tumor growth following the first drug administration on day 0 / days with statistically significant effects vs paclitaxel-treated tumors: intratumoral; for tumor growth following the first drug administration on day 0: 20 μg 21 or 26, 40 μg paclitaxel; for first day of statistically significant difference vs vehicle-treated tumors: intratumoral 20 μg on days 0, 3, 6, 10, 14, two-way ANOVA, Tukey; for persistence of antitumor efficacy after the final dose: intratumoral injection, paclitaxel-resistant tumor
[2] = target: T1, purified porcine brain tubulin (Sus scrofa, UniProt P02554); assay: Tubulin polymerization, turbidimetric at 340 nm; assay type: biochemical; settings: 5 μM compound, tubulin 2 mg/mL, 37°C
How it was run: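 Test compound at 5 μM, a reference taccalonolide at 5−20 μM, or vehicle (1% EtOH). Samples were prepared on ice, then warmed to 37 °C to start polymerization. Rate and extent were followed turbidimetrically at 340 nm.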

[3] = Hydrolytic stability in aqueous solution; assay type: physicochemical; settings: 10 mg in 1:1 EtOH-PBS, 36 h, room temperature
How it was run: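 Test compound stirred in 1× PBS–EtOH; the mixture was then vacuum-dried and extracted with CH3CN. The hydrolysis product was isolated by semipreparative C18 HPLC eluted with 60−100% CH3CN/H2O containing 0.1% formic acid. Isolated yield was the read-out.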

[4] = Initial dose tolerance; assay type: in vivo, mice; settings: systemic (ip), drug-sensitive or -resistant xenograft models
[5] = test system: NCI/ADR-RES drug-resistant xenograft; settings: systemic administration; no reference given; cited from earlier work
[6] = test system: HeLa cervical cancer cell line; settings: cited from earlier work
[7] = aqueous conditions; cited from earlier work
[8] = target: T1, purified porcine brain tubulin; settings: cited from earlier work
[9] = compared to 3; cited from earlier work
[10] = plasma / in vivo; cited from earlier work

T1 sequence (P02554 whole entry): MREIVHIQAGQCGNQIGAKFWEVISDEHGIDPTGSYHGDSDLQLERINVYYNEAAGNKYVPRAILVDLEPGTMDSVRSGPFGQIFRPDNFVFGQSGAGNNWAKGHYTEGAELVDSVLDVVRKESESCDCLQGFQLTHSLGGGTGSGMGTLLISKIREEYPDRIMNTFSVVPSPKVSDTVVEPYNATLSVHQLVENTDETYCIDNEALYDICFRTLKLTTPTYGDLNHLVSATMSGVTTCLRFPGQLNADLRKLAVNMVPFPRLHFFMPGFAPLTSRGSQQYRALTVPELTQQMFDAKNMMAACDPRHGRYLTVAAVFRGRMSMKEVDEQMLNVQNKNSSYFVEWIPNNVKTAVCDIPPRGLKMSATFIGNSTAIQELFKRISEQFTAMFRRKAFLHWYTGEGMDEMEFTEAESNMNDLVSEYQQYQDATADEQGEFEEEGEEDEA
T1 sequence (P02550 whole entry partner): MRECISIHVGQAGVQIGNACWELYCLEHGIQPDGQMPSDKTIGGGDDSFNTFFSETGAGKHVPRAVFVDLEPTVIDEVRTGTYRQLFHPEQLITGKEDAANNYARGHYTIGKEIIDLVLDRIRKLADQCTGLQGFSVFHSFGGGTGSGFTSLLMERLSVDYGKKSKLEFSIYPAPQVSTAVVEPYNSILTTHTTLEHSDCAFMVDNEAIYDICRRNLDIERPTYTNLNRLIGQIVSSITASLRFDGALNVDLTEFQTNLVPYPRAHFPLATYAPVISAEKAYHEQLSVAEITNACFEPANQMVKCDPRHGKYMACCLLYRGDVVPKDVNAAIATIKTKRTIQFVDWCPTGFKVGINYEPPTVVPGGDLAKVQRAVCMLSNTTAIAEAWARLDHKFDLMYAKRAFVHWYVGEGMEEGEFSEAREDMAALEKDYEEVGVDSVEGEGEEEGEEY

CC(=O)O[C@H]1C(=O)[C@@]2(C)[C@H]([C@H](OC(=O)c3ccccc3)[C@]3(O)C[C@H](OC(=O)[C@H](O)[C@@H](NC(=O)c4ccccc4)c4ccccc4)C(C)=C1C3(C)C)[C@]1(OC(C)=O)CO[C@@H]1C[C@@H]2O [paclitaxel, reference compound]
tumor growth rate compared with vehicle up to day 14 ([1]; intratumoral 40 μg): not different statistically
tumor growth following the first drug administration on day 0 [1]: unaffected

CC(=O)O[C@H]1[C@H]2[C@H]([C@@H]3[C@@H](O)[C@@H]4[C@H]([C@H](C)[C@H]5O[C@]56OC(=O)[C@@](C)(O)[C@]46C)[C@@]3(C)[C@H]1OC(C)=O)[C@@H](OC(=O)C(C)(C)C)C(=O)[C@H]1C[C@@H]3O[C@@H]3[C@H](OC(C)=O)[C@]21C [Compound 27]
extent of tubulin polymerization compared with 4 [2]: comparable levels of tubulin polymerization compared to an equivalent concentration of 4

CC(=O)O[C@H]1[C@H]2[C@H]([C@@H]3[C@@H](OC(=O)c4ccc5c(c4)C(=O)c4ccccc4C5=O)[C@@H]4[C@H]([C@H](C)[C@H]5O[C@]56OC(=O)[C@@](C)(O)[C@]46C)[C@@]3(C)[C@H]1OC(C)=O)[C@@H](O)C(=O)[C@H]1C[C@@H]3O[C@@H]3[C@H](OC(C)=O)[C@]21C [Compound 24]
hydrolysis to 4, yield [3]: 67.4% and 67%

CC(=O)O[C@H]1[C@H]2[C@H]([C@@H]3[C@@H](OC(=O)C(C)(C)C)[C@@H]4[C@H]([C@H](C)[C@H]5O[C@]56OC(=O)[C@@](C)(O)[C@]46C)[C@@]3(C)[C@H]1OC(C)=O)[C@@H](O)C(=O)[C@H]1C[C@@H]3O[C@@H]3[C@H](OC(C)=O)[C@]21C [Compound 22]
antitumor effects during MTD evaluations [4]: lack of observable antitumor effects

CC(=O)O[C@H]1[C@H]2[C@H]([C@@H]3[C@@H](OC(=O)CC(C)C)[C@@H]4[C@H]([C@H](C)[C@H]5O[C@]56OC(=O)[C@@](C)(O)[C@]46C)[C@@]3(C)[C@H]1OC(C)=O)[C@@H](O)C(=O)[C@H]1C[C@@H]3O[C@@H]3[C@H](OC(C)=O)[C@]21C [Compound 21]
antitumor effects during MTD evaluations [4]: lack of observable antitumor effects
extent of tubulin polymerization compared with 4 [2]: greater extent of tubulin polymerization than equivalent concentrations of 4
first day on which a tumor reached 1,500 mm^3 ([1]; 31 days after the final dose, intratumoral 20 μg): 45 days
days with statistically significant effects vs paclitaxel-treated tumors [1]: 12 to 14 days
first day of statistically significant difference vs vehicle-treated tumors [1]: 10 days
persistence of antitumor efficacy after the final dose [1]: at least 30 days
tumor growth following the first drug administration on day 0 [1]: abruptly slowed

CC(=O)O[C@@H]1[C@H]2[C@H]3[C@H]([C@H](OC(C)=O)[C@H](OC(C)=O)[C@]2(C)[C@H]2[C@H](C)[C@H]4O[C@]45OC(=O)[C@@](C)(O)[C@]5(C)[C@H]12)[C@]1(C)[C@H](C[C@@H]2O[C@@H]2[C@@H]1OC(C)=O)C(=O)[C@@H]3O [Compound 3, taccalonolide AF]
efficacy in the taxane-resistant model [5]: has efficacy in this taxane-resistant model with systemic administration
potency relative to 1 [6]: over 200 fold
hydrolysis of C-15 acetoxy group [7]: readily hydrolyzed to generate 4 under aqueous conditions
effect on polymerization of purified tubulin [8]: directly stimulates the polymerization of purified tubulin

CC(=O)O[C@H]1[C@H]2[C@H]([C@@H]3[C@@H](OC(=O)C4CC4)[C@@H]4[C@H]([C@H](C)[C@H]5O[C@]56OC(=O)[C@@](C)(O)[C@]46C)[C@@]3(C)[C@H]1OC(C)=O)[C@@H](O)C(=O)[C@H]1C[C@@H]3O[C@@H]3[C@H](OC(C)=O)[C@]21C [Compound 19]
antitumor effects during MTD evaluations [4]: lack of observable antitumor effects
extent of tubulin polymerization compared with 4 [2]: comparable levels of tubulin polymerization compared to an equivalent concentration of 4

CC(=O)O[C@H]1[C@H]2[C@H]([C@@H]3[C@@H](O)[C@@H]4[C@H]([C@H](C)[C@H]5O[C@]56OC(=O)[C@@](C)(O)[C@]46C)[C@@]3(C)[C@H]1OC(C)=O)[C@@H](O)C(=O)[C@H]1C[C@@H]3O[C@@H]3[C@H](OC(C)=O)[C@]21C [Compound 4, taccalonolide AJ]
microsomal clearance [9]: higher microsomal clearance; also recorded: increased rate of microsomal clearance as compared to 3
half-life [10]: lower in vivo half-life; also recorded: shorter plasma half-life

CC(=O)O[C@H]1[C@H]2[C@H]([C@@H]3[C@@H](OC(=O)C(C)C)[C@@H]4[C@H]([C@H](C)[C@H]5O[C@]56OC(=O)[C@@](C)(O)[C@]46C)[C@@]3(C)[C@H]1OC(C)=O)[C@@H](O)C(=O)[C@H]1C[C@@H]3O[C@@H]3[C@H](OC(C)=O)[C@]21C [Compound 20]
antitumor effects during MTD evaluations [4]: lack of observable antitumor effects
extent of tubulin polymerization compared with 4 [2]: comparable levels of tubulin polymerization compared to an equivalent concentration of 4

CC(=O)O[C@H]1[C@H]2[C@H]([C@@H]3[C@@H](O)[C@@H]4[C@H]([C@H](C)[C@H]5O[C@]56OC(=O)[C@@](C)(O)[C@]46C)[C@@]3(C)[C@H]1OC(C)=O)[C@@H](OC(=O)CC(C)C)C(=O)[C@H]1C[C@@H]3O[C@@H]3[C@H](OC(C)=O)[C@]21C [Compound 26]
antitumor effects during MTD evaluations [4]: lack of observable antitumor effects
extent of tubulin polymerization compared with 4 [2]: greater extent of tubulin polymerization than equivalent concentrations of 4
growth of tumors with smaller initial volumes (130 – 233 mm^3) ([1]; four tumors, intratumoral 20 μg): did not increase in size even by day 54
days with statistically significant effects vs paclitaxel-treated tumors [1]: 12 to 14 days
first day of statistically significant difference vs vehicle-treated tumors [1]: 12 days
persistence of antitumor efficacy after the final dose [1]: at least 30 days
tumor growth following the first drug administration on day 0 [1]: abruptly slowed
